This note sets out measurements from ChEMBL document CHEMBL2331456, “Isobutylhydroxyamides from the pericarp of Nepalese Zanthoxylum armatum inhibit NF1-defective tumor cell line growth” (J Nat Prod, 2013).

Data set [1] in a line: Growth inhibition of mouse Nf1-/-;Trp53-/- KR158 cells assessed as green luminescence at 2 ug/ml after 2 days. In kind it is functional. As to conditions: KR158, 48 h, read-out: GI. In outline:
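KR158 Nf1−/−;Trp53−/− astrocytoma cells carry a human E2F1-promoter luciferase that gives green luminescence only in actively dividing cells. Cells were seeded at 1000 cells/well, and compounds were added after ≥4 h attachment. Green luminescence was read with ChromoGlo reagent after 2 d. Growth inhibition compares treated cells with vehicle-treated cells, both in growth media.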

Data set [2] is described as follows: Cytotoxicity against mouse Nf1-/-;Trp53-/- KR158 cells assessed as cell viability at 2 ug/ml after 2 days by red luminescence assay relative to control. In kind it is cell-based. Particulars: read-out: Activity. The procedure, abridged: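 Nf1−/−;Trp53−/− KR158 mouse astrocytoma cells carry a CMV-promoter luciferase that gives red luminescence in all living cells. Cells were plated at 1000 cells/well and allowed to attach (≥4 h), then compounds were added. Luminescence was read with ChromoGlo reagent 2 d later. Loss of viability compares treated cells in growth media with […].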

For the next data set, the system named is NCI60. Description: Cytotoxicity against human NCI60 cells at 10 uM. In kind it is functional, cell-based.

Active and inactive are the calls of the source. The calls are words filed in the database; no cut-off is given here.

Regarding `C[C@H]1C=C[C@@H](/C=C/CC/C=C/C(=O)NCC(C)(C)O)OO1` [TIMURAMIDE B], the inhibition of growth at 2 µg/mL in data set [1] was found to be 13%. For the same compound, in data set [2], the viability at 48 h, 2 ug/ml was found to be 65%.

`C[C@H](O)[C@H](O)/C=C/C=C\CC/C=C/C(=O)NCC(C)(C)O`: the inhibition of growth at 2 µg/mL in data set [1] turned out to be 31%. Moreover, the viability at 48 h, 2 ug/ml in data set [2] turned out to be 79%.

Consider `CC(O)/C=C/C=C/C(O)CC/C=C/C(=O)NCC(C)(C)O` (stereo not drawn), for which, in data set [1], the inhibition of growth at 2 µg/mL stood at 41%. In data set [2], the viability at 48 h, 2 ug/ml came to 67%.

On to `C/C=C/C=C/C=C/CC/C=C/C(=O)NCC(C)(C)O`, for which the inhibition of growth at 2 µg/mL in data set [1] was 65%. Also, the viability at 48 h, 2 ug/ml in data set [2] worked out at 56%.

As for `CC(=O)/C=C/C=C/C(O)CC/C=C/C(=O)NCC(C)(C)O` (stereo not drawn), in data set [1], the inhibition of growth at 2 µg/mL worked out at 52%. The viability at 48 h, 2 ug/ml in data set [2] turned out to be 75%.

For `C[C@H]1C=C[C@@H](/C=C\CC/C=C/C(=O)NCC(C)(C)O)OO1` [TIMURAMIDE A], in data set [1], the inhibition of growth at 2 µg/mL worked out at 38%. Moreover, the result in the data set with NCI60 was inactive. Moreover, the viability at 48 h, 2 ug/ml in data set [2] was 97%.

With `C[C@@H](O)[C@H](O)/C=C/C=C\CC/C=C/C(=O)NCC(C)(C)O`, the inhibition of growth at 2 µg/mL in data set [1] was 56%. Besides, the viability at 48 h, 2 ug/ml in data set [2] stood at 66%.

Regarding `C/C=C/C=C/C=C\CC/C=C/C(=O)NCC(C)(C)O`, the inhibition of growth at 2 µg/mL in data set [1] was found to be 53%. The viability at 48 h, 2 ug/ml in data set [2] was 106%.

With `CC(C)(O)CNC(=O)/C=C/CC/C=C\C=C\C(=O)O` [TIMURAMIDE C], the inhibition of growth at 2 µg/mL in data set [1] was 47%. In addition, the outcome with NCI60 was inactive. Also, the viability at 48 h, 2 ug/ml in data set [2] is 66%.

`CC(C)(O)CNC(=O)/C=C/CCC(=O)O` [TIMURAMIDE D]: in data set [1], the inhibition of growth at 2 µg/mL amounted to 42%. In addition, the outcome with NCI60 was inactive. Also, the viability at 48 h, 2 ug/ml in data set [2] was determined as 70%.
